UCH37 inh: inhibitors of human deubiquitinating enzyme UCH37; Q9Y5K5; purified proteasome/UCH37, Ub-AMC cleavage fluorescence; inhibition, % (no concentration beside the values); 330,000 tested, 0.33% active; AID 588478;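 active = mean inhibition over replicate wells above about 20%, limit read from the data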;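 note: 0% = compound-free wells with enzyme and 100% = wells lacking proteasome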
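Schedule: 30 min plus 25 min, room temperature / Material: human UCH37 within purified proteasomes / Technique: AMC fluorescence intensity at 355/460 nm / Buffer or medium: pH 7.4 Tris-HCl (50 mM) with ovalbumin, ATP-MgCl2, DTT / Controls: wells without proteasome as full block, compound-free enzyme plus substrate as uninhibited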
MEKK3 PB1 HTS: MEKK3-MEK5 PB1 interaction, increase or decrease | Q99759 | bead-based flow cytometry, Alexa488-MEK5 binding to MEKK3; actives lie on both sides; 0 = blocked by unlabeled MEK5, 100 = vehicle | 290,000 tested, 1.4% active | binding response (% of control), % at 10 µM;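 active = binding response more than 3 SD above or below the average of its plate-row segment, actives on both sides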;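 note: Alexa488 bead fluorescence after subtracting the streptavidin-only scavenger bead signal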
Target sequence (Q99759 whole entry, looked up): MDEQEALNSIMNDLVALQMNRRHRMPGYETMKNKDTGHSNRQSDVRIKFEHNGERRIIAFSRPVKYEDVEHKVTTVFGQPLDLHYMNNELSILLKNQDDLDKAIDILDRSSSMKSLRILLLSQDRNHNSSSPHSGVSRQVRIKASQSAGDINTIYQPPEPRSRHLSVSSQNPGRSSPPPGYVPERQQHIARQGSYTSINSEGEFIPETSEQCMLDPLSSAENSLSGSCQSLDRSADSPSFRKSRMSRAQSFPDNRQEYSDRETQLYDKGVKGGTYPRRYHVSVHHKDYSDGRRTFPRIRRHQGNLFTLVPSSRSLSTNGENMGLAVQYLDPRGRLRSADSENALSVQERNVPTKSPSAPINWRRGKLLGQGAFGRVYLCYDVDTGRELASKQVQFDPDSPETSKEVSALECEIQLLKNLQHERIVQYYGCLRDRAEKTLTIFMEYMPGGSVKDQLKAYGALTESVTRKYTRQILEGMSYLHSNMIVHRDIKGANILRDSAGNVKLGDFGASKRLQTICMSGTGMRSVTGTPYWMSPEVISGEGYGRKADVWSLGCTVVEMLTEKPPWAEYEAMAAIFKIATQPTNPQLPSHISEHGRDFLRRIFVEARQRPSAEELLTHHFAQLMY
Rce1 inh: blocks yeast Ras-converting enzyme; AID 2563; yeast membranes, quenched prenylated peptide cleavage fluorescence; 290,000 tested, 0.27% active; calls only; Q03530;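 active = fall in fluorescence gain of 50% or more versus controls, with final raw signal at or below 3038400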;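 note: plate controls were neutral control wells for no effect and wells lacking membranes for full effect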
T cell modulator: T cell immune modulators affecting CD8 T cell-vesicle binding. 2C CD8+ T cell-vesicle binding, flow cytometry; active compounds read low. response (vesicle binding), % at 7 µM. 330,000 tested, 0.068% active;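 active = response, share of CD8 T cells binding vesicles, and their 90th percentile fluorescence all below set limits, cut at about 80% in these data, passing the limit was not always enough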;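 note: values below 100% mean blocked vesicle binding to the CD8+ T cells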
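Material: 2C TCR transgenic mouse naive CD8+ T cells, MACS-purified. Also added: QL9-charged Drosophila Ld/ICAM-1/B7-1 vesicles. Timing: binding 1.5 h at 37 °C. Measured by: high-throughput flow cytometry with anti-B7-1 and anti-CD8 staining. Read-out: percent CD8+ FL2 mean versus row control. Controls: Unloaded micro-vesicles (low), QL9 vesicles with 0.7% DMSO (high).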
MEKK2mut PB1 HTS: signal of MEK5 binding to mutant human MEKK2 PB1 domain; bead flow cytometry, Alexa488-MEK5 binding to MEKK2 mutant; 290,000 tested, 0.35% active; percent response, % at 10 µM; in the data active = percent response above about 24%, passing the limit was not always enough
MEKK2 WT-MEK5: raises or lowers MEK5 binding to wildtype human MEKK2 PB1 domain; bead flow cytometry, Alexa488-MEK5 binding to MEKK2 WT; actives lie on both sides; binding response (% of control), % at 10 µM; 290,000 tested, 1.1% active; AID 1531; in the data active = binding response below about 67% or above about 130%
MEKK2wt confirm: raises or lowers MEK5 binding to wildtype human MEKK2, retest | shares compounds with MEKK3 PB1 HTS | bead flow cytometry, Alexa488-MEK5 binding to MEKK2 WT; actives lie on both sides | binding response (% of control), % at 10 µM | 5,900 tested, 2.4% active; in the data active = binding response below about 16% or above about 210%; inactive = in between
MEKK2mut confirm: signal of MEK5 binding to mutant human MEKK2, retest; shares compounds with MEKK3 PB1 HTS; 5,900 tested, 2% active; percent response, % at 10 µM; AID 1893; bead flow cytometry, Alexa488-MEK5 binding to MEKK2 mutant; in the data active = percent response mostly above about 71%, no sharp cut-off; inactive = mostly below about 38%;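 note: higher means compound restores mutant binding toward wildtype level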
MEKK3 confirm: MEKK3-MEK5 PB1 inhibition, single concentration confirmation. shares compounds with MEKK3 PB1 HTS. bead flow cytometry, Alexa488-MEK5 binding to MEKK3; active compounds read low. binding response (% of control), % at 10 µM. 5,900 tested, 1.8% active;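 active = binding response below 72% of control, or above a set upper limit, though filed actives all read lower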;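 note: 100% = DMSO only wells and 0% = binding blocked by excess unlabeled MEK5; lower values mean stronger disruption of MEK5 binding to MEKK3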
Numbers without * were called inactive; i = inactive; nt = not tested or not shown; + = active, no number; [ ] = another dose, or the depositor's remark. Hits are enriched below; roughly 2.5% of the tested compounds scored in any of these assays.

SMILES	UCH37 inh	MEKK3 PB1 HTS	Rce1 inh	T cell modulator	MEKK2mut PB1 HTS	MEKK2 WT-MEK5	MEKK2wt confirm	MEKK2mut confirm	MEKK3 confirm
O=C(O)CCSCC(=O)Nc1c(C(=O)C2CC2)oc2ccccc12	4.6	101.0	i	478.7	0.0	102.0	nt	nt	nt
COc1ccccc1/C=C\C(=O)NCC(=O)NN=Cc1ccc(O)cc1O	0.8	nt	nt	nt	nt	nt	nt	nt	nt
Cc1cc[n+](C2=C([O-])c3ccccc3C(=O)/C2=N\S(=O)(=O)c2cccs2)cc1C	6.6	98.0	i	206.8	3.0	104.0	nt	nt	nt
CCOC(=O)c1c(C)[nH]c(C(=O)NN=Cc2ccc(OC)c(OC)c2)c1C	1.5	nt	nt	nt	nt	nt	nt	nt	nt
Fc1cccc(CCN2CCNC[C@@H]2Cc2ccccc2)c1	1.7	102.0	i	347.2	5.0	110.0	nt	nt	nt
Cc1ccc(S(=O)(=O)N=Nc2c(O)[nH]c3ccccc23)cc1	4.1	126.0*	i	92.2	6.0	121.0	104.0	4.0	105.0
O=C(/C=C/c1ccc(F)cc1)NCCCN1CCN(CCCNC(=O)/C=C/c2ccc(F)cc2)CC1	1.0	111.0	i	191.8	5.0	146.0*	196.0	67.0	111.0
CC(=NNC1=N[C@H]2CS(=O)(=O)C[C@H]2S1)c1ccccc1	-0.9	nt	nt	nt	nt	nt	nt	nt	nt
COc1ccccc1NCc1nnc(SCC(=O)NN=Cc2ccco2)n1-c1ccc(Cl)cc1Cl	4.0	nt	nt	nt	nt	nt	nt	nt	nt
O=C(NN=Cc1ccncc1)c1sc2ccccc2c1Cl	6.6	nt	nt	nt	nt	nt	nt	nt	nt
CCOC(=O)c1ccccc1-n1c(C)cc(C2N=C(N)Nc3nc4ccccc4n32)c1C (stereo not given)	0.8	113.0	i	682.9	29.0	146.0*	153.0	29.0	106.0
COc1cc(C=NNC(=O)c2ccc(Cl)cc2)ccc1OCC(=O)N1CC(C)OC(C)C1 (stereo not given)	6.9	nt	nt	nt	nt	nt	nt	nt	nt
CC(C)c1cc(C(=O)Nc2cc(Br)ccc2O)no1	4.8	96.0	i	546.9	-4.0	94.0	nt	nt	nt
CCn1cc(CN2CCCC(C(=O)Nc3cccc(-c4cc5ccccc5[nH]4)c3)C2)c(C)n1 (stereo not given)	-6.7	107.0	i	0.0	21.0	154.0*	176.0	39.0	104.0
CCN(CC)S(=O)(=O)c1cc(C(=O)Nc2cc(Cl)ccc2N2CCN(C)CC2)ccc1Cl	1.3	109.0	i	579.6	24.0	161.0*	150.0	33.0	108.0
CC(=O)Nc1cccc(C(=O)Oc2cccc(C)c2)c1O	-6.8	9.0*[inhibitor]	i	380.7	-29.0	16.0*[inhibitor]	110.0	1.0	105.0
COc1ccc([N+](=O)[O-])cc1NC1CCCCC1	5.9	128.0*	i	184.7	7.0	123.0	99.0	-7.0	99.0
Cn1c(SCC(=O)N2CCN(S(=O)(=O)c3ccc(Cl)cc3)CC2)nc2ccccc21	1.4	133.0*	i	258.1	8.0	129.0	102.0	6.0	103.0
Cc1cc(C)cc(OCC(=O)Nc2ccc3c(c2)C(=O)c2ccccc2C3=O)c1	3.1	139.0*	i	175.2	0.0	104.0	95.0	0.0	97.0
COc1ccc2nc(NC(=O)CN(C)S(=O)(=O)c3cccs3)sc2c1	2.3	1.0*[inhibitor]	i	344.3	-22.0	-7.0*[inhibitor]	103.0	11.0	103.0
COc1cc(/C=C2/SC(=S)N(CC(=O)Nc3nc4ccccc4s3)C2=O)cc(OC)c1OC	7.2	89.0	nt	361.5	-16.0	71.0*[inhibitor]	80.0	-9.0	99.0
Clc1ccc(C=NNc2ccccn2)cc1	0.1	nt	nt	nt	nt	nt	nt	nt	nt
Cc1cccc(N2CCN(C(=O)c3cc(S(=O)(=O)N4CCCC4)cn3C)CC2)c1C	0.7	100.0	i	561.7	2.0	100.0	nt	nt	nt
Cc1cc(NCc2ccccc2)c2ccccc2n1	4.7	111.0	nt	314.3	8.0	149.0*	116.0	9.0	103.0
Cc1ccnc(NN=Cc2ccco2)n1	5.2	nt	nt	nt	nt	nt	nt	nt	nt
SMILES	UCH37 inh	MEKK3 PB1 HTS	Rce1 inh	T cell modulator	MEKK2mut PB1 HTS	MEKK2 WT-MEK5	MEKK2wt confirm	MEKK2mut confirm	MEKK3 confirm
Cc1cc(C=NNS(=O)(=O)c2ccc(F)c(Cl)c2)no1	3.9	nt	nt	nt	nt	nt	nt	nt	nt
CC1=C[C@@H](C)[C@@H](c2ccccc2)OC1=O	1.4	78.0*[inhibitor]	i	496.0	-6.0	88.0	102.0	14.0	105.0
S=c1nc(-c2ccccc2Br)[nH][nH]1	2.8	1.0*[inhibitor]	i	70.4	-3.0	-2.0*[inhibitor]	97.0	-3.0	94.0
COc1ccc(NC(=O)c2[nH]c(C)c(C(C)=O)c2C)cc1S(=O)(=O)N1CCOCC1	0.4	129.0*	i	552.2	0.0	105.0	102.0	-3.0	103.0
Cc1ccc(C(=O)NN=Cc2ccncc2)s1	4.0	nt	nt	nt	nt	nt	nt	nt	nt
Cc1cccc(C)c1-n1c(C)cc(C=NNC(N)=S)c1C	1.4	nt	nt	nt	nt	nt	nt	nt	nt
O=C(NN=Cc1cccnc1)c1ccccc1OCc1cccc(Br)c1	6.6	nt	nt	nt	nt	nt	nt	nt	nt
O=C(Cc1ccccc1)NN=Cc1ccccc1Cl	1.4	nt	nt	nt	nt	nt	nt	nt	nt
O=C(NN=Cc1ccc(N2CCOCC2)cc1)c1ccccc1NS(=O)(=O)c1cccs1	-47.1	nt	nt	nt	nt	nt	nt	nt	nt
O=C(CCCCCN1C(=O)c2ccccc2C1=O)Nc1ccc(F)cc1	0.9	131.0*	i	212.9	1.0	110.0	96.0	-2.0	98.0
CC(=O)O[C@H]1[C@H](C)OC=C[C@@H]1OC(C)=O	4.3	106.0	i	808.6	9.0	151.0*	109.0	6.0	103.0
COc1ccc([N+](=O)[O-])cc1NC1C2CC3CC(C2)CC1C3 (stereo not given)	5.3	112.0	i	635.3	3.0	103.0	nt	nt	nt
CC(C)(C)NCc1cc(Cl)ccc1OCc1ccccc1F	-1.6	75.0*[inhibitor]	i	124.1	-22.0	70.0	101.0	0.0	99.0
CN1C(=O)N(C)C2(c3ccccc3)N(C)C(=O)NC12c1ccccc1 (stereo not given)	0.8	35.0*[inhibitor]	i	529.4	-17.0	50.0	101.0	6.0	101.0
COc1cccc(C=NN2CCN(c3ccccc3OC)CC2)c1	0.5	nt	nt	nt	nt	nt	nt	nt	nt
CCN1/C(=C/c2ccc3cc(C)ccc3[n+]2CC)Sc2cc(C)c(C)cc21	10.6	44.0*[inhibitor]	nt	nt	13.0	37.0*	33.0	-23.0	58.0*

From PubChem
